Test results taken from ChEMBL document CHEMBL1138528, “Discovery of tetrasubstituted imidazolines as potent and selective neuropeptide Y Y5 receptor antagonists: reduced human ether-a-go-go related gene potassium channel binding affinity and potent antiobesity effect” (J Med Chem, 2009).

Assays:
[1] = target: T1, Neuropeptide Y receptor type 5 (Homo sapiens, UniProt Q15761); test: Displacement of [125I]PYY from human recombinant neuropeptide Y5 receptor expressed in mouse LMtk- cells; assay type: cell-based
T1 sequence (Q15761 whole entry): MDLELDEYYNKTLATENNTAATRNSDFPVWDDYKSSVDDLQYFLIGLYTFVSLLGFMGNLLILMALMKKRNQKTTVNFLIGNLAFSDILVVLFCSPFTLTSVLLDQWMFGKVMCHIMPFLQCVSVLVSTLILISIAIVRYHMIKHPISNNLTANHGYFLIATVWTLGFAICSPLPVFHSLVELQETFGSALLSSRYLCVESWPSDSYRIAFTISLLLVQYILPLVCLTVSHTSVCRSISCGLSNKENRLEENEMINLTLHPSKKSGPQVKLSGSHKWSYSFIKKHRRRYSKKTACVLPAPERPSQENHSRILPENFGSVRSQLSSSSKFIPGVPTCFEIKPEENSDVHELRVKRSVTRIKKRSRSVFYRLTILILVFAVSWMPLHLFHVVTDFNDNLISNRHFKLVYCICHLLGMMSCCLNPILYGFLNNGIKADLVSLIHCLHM

[2] = Metabolic stability in rat hepatocytes assessed as hepatic clearance by serum incubation method; assay type: ADME, cell-based, Liver, Hepatocyte
[3] = Octanol-water distribution coefficient, log D at pH 7.4; assay type: physicochemical
[4] = Ratio of drug level from cerebrospinal fluid to brain in Sprague-Dawley rat at 10 mg/kg, po after 2 hrs; assay type: ADME, organism-based, CSF/Brain; set-up: dose 10 mg/kg, route oral; conditions: in vivo
[5] = target: Voltage-gated inwardly rectifying potassium channel KCNH2 (Homo sapiens, UniProt Q12809);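 further: radioligand displacement binding to human ERG expressed in HEK293 cells, using a [35S]-labelled spiro-benzopyran-piperidine methanesulfonamide as the displaced ligand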
Voltage-gated inwardly rectifying potassium channel KCNH2, sequence (Q12809 whole entry): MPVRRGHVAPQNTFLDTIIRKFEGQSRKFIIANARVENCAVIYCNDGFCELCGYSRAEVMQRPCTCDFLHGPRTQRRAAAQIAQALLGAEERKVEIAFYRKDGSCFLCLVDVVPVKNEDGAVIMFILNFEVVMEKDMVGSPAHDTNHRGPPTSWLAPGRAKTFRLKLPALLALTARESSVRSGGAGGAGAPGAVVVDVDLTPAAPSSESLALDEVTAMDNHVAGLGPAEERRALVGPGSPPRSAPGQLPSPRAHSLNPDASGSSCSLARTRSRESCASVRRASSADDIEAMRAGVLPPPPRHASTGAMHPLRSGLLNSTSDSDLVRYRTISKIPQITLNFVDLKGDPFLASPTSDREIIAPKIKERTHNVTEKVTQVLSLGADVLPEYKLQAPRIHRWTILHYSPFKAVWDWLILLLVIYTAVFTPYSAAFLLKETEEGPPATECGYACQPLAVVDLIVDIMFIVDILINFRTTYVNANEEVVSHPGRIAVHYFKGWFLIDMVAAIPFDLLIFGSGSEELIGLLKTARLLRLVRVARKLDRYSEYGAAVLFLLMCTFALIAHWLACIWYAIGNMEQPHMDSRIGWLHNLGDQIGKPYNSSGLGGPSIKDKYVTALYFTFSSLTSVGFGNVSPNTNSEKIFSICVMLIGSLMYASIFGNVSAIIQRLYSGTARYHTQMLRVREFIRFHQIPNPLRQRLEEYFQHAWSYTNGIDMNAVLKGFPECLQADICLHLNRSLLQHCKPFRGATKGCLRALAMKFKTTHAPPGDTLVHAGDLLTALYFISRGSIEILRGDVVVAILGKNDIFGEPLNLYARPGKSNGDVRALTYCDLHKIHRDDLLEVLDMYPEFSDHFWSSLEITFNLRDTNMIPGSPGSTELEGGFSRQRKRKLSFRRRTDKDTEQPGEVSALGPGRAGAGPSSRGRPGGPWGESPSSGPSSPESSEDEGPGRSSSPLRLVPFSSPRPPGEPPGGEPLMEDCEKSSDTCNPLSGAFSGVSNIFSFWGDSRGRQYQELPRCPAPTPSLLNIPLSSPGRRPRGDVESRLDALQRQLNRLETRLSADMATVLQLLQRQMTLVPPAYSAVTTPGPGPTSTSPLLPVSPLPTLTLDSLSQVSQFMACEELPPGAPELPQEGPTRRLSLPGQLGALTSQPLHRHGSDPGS

Brain = test: Drug level in Sprague-Dawley rat brain at 10 mg/kg, po after 2 hrs; assay type: ADME, organism-based; set-up: dose 10 mg/kg, route oral; conditions: in vivo
Summary of the method: (§1)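 Male SD rats (7-10 weeks, 200-400 g) dosed orally at 10 mg/kg in 0.5% methylcellulose; at 2 h aortic blood taken under isoflurane. Plasma, brain homogenate (sonicated in water) and CSF deproteinized with 3-fold ethanol plus internal standard, -20 °C 20 min, centrifuged; LC/MS/MS with relative calibration curve. Mean, n = 2-3.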

[6] = Plasma concentration in Sprague-Dawley rat at 10 mg/kg, po after 2 hrs; assay type: ADME, organism-based; set-up: dose 10 mg/kg, route oral; summary of the method: as §1
[7] = Drug level in Sprague-Dawley rat cerebrospinal fluid at 10 mg/kg, po after 2 hrs; assay type: ADME, organism-based; set-up: dose 10 mg/kg, route oral; conditions: Sprague-Dawley, cerebrospinal fluid, read-out: Drug uptake; summary of the method: as §1
[8] = Ratio of drug level from brain to plasma in Sprague-Dawley rat at 10 mg/kg, po after 2 hrs; assay type: ADME, organism-based; set-up: dose 10 mg/kg, route oral; summary of the method: as §1

SMILES | Ki [1] [nM] | CLhep predicted [2] [mL/min/kg] | logD [3] | Ratio [4] | Drug uptake (Brain) [nmol/g] | concentration at 2 h [6] [µM] | concentration at 2 h [7] [nM] | Kp at 2 h [8] | IC50 [5] [µM]
C[C@@H]1NC(c2cncc(C#N)c2)=N[C@@]1(c1ccc(F)cc1)c1ccc(F)nc1 | 3.2 | 12 | 2.9 | 0.087 | 5.3 | 4.4 | 460 | 1.2 | > 10
CCC[C@@H]1NC(c2cc(C#N)ccn2)=NC1(c1ccc(F)cc1)c1ccc(F)cc1 | 8.6 | – | – | – | – | – | – | – | 0.49
C[C@@H]1NC(c2cccc(=O)[nH]2)=N[C@@]1(c1ccc(F)cc1)c1ccc(F)nc1 | – | – | 2.4 | – | 0.36 | 3.7 | 50 | 0.1 | –
C[C@@H]1NC(c2nccs2)=N[C@@]1(c1ccc(F)cc1)c1ccc(F)nc1 | 4.1 | – | 3 | – | – | – | – | – | > 10
C[C@H]1NC(c2cc(C#N)ccn2)=NC1(c1ccc(F)cc1)c1ccc(F)cc1 | 300 | – | – | – | – | – | – | – | –
C[C@@H]1NC(c2cc(C#N)ccn2)=NC1(c1ccc(F)nc1)c1ccc(F)nc1 | 3.1 | 52 | 2.2 | – | – | – | – | – | > 10
CC[C@@H]1NC(c2cc(C#N)ccn2)=NC1(c1ccc(F)cc1)c1ccc(F)cc1 | 2.6 | – | – | – | – | – | – | – | 0.49
C[C@@H]1NC(c2nccc(C#N)n2)=N[C@@]1(c1ccc(F)cc1)c1ccc(F)nc1 | 3.6 | 30 | 2.2 | – | – | – | – | – | –
C[C@@H]1NC(c2cccc(C#N)n2)=N[C@@]1(c1ccc(F)cc1)c1ccc(F)nc1 | 5.9 | 13 | 3.3 | – | – | – | – | – | 6.93
N#Cc1cccc(C2=NC(c3ccc(F)cc3)(c3ccc(F)cc3)CN2)c1 | – | – | – | 0.003 | 8.1 | – | – | – | –
C[C@@H]1NC(c2cc(C#N)ccn2)=N[C@]1(c1ccc(F)cc1)c1ccc(F)nc1 | – | 56 | 2.9 | – | – | – | – | – | –
C[C@@H]1NC(c2cc(C(N)=O)ccn2)=N[C@@]1(c1ccc(F)cc1)c1ccc(F)nc1 | 5.1 | 7 | 2.4 | – | – | – | – | – | –
C[C@@H]1NC(c2cc(C#N)ccn2)=N[C@@]1(c1ccc(F)cc1)c1ccc(=O)[nH]c1 | 145 | – | – | – | – | – | – | – | –
COc1ccnc(C2=N[C@@](c3ccc(F)cc3)(c3ccc(F)nc3)[C@H](C)N2)c1 | 2.5 | 58 | 3.6 | – | – | – | – | – | –
N#Cc1ccnc(C2=NC(c3ccc(F)cc3)(c3ccc(F)cc3)[C@H](CO)N2)c1 | 3 | 11 | 3.4 | 0.025 | 2.3 | 1.1 | 57 | 2.1 | 6.1
Fc1ccc(C2(c3ccc(F)cc3)CNC(c3cnccn3)=N2)cc1 | 4.3 | 51 | 3.5 | 0.011 | 5.9 | – | – | – | 3.4

Continued by falling Ki [1], values first:

Ki [1] [nM] | CLhep predicted [2] [mL/min/kg] | logD [3] | Ratio [4] | Drug uptake (Brain) [nmol/g] | concentration at 2 h [6] [µM] | concentration at 2 h [7] [nM] | Kp at 2 h [8] | SMILES | IC50 [5] [µM]
2.5 | 6 | 2.9 | – | – | – | – | – | C[C@@H]1NC(c2cccc(S(C)(=O)=O)c2)=N[C@@]1(c1ccc(F)cc1)c1ccc(F)nc1 | > 10
2.2 | 42 | 2.5 | – | – | – | – | – | C[C@@H]1NC(c2cnccn2)=N[C@@]1(c1ccc(F)cc1)c1ccc(F)nc1 | –
2 | 12 | 4 | 0.004 | 6.4 | – | – | – | N#Cc1ccnc(C2=NC(c3ccc(F)cc3)(c3ccc(F)cc3)CN2)c1 | 0.101
2 | 58 | 3.1 | – | – | – | – | – | C[C@@H]1NC(c2cnsn2)=N[C@@]1(c1ccc(F)cc1)c1ccc(F)nc1 | –
1.9 | 57 | 3.7 | – | – | – | – | – | C[C@@H]1NC(c2cnccn2)=NC1(c1ccc(F)cc1)c1ccc(F)cc1 | > 10
1.8 | 58 | 3.8 | – | – | – | – | – | C[C@@H]1NC(c2cc(Cl)ccn2)=N[C@@]1(c1ccc(F)cc1)c1ccc(F)nc1 | –
1.1 | 44 | 3.5 | – | – | – | – | – | COc1ccc([C@]2(c3ccc(F)cc3)N=C(c3cc(C#N)ccn3)N[C@H]2C)cn1 | –
1 | 28 | 4.1 | – | – | – | – | – | C[C@@H]1NC(c2cc(C#N)ccn2)=NC1(c1ccc(F)cc1)c1ccc(F)cc1 | –
1 | 13 | 3.2 | 0.069 | 3.2 | 3.7 | 220 | 0.9 | C[C@@H]1NC(c2ccnc(C#N)c2)=N[C@@]1(c1ccc(F)cc1)c1ccc(F)nc1 | > 10
0.8 | 9 | 3.6 | – | 6.1 | 2.6 | 130 | 2.3 | C[C@@H]1NC(c2cccc(C#N)c2)=N[C@@]1(c1ccc(F)cc1)c1ccc(F)nc1 | –
